Screening data (PubChem)
OX1R antag-1 – blocks the human orexin 1 receptor; actives 0.43% (n = 330,000); CHO/OX1R cells, Fluo-8 calcium fluorescence, orexin A; O43613; inhibition, % at 5 µM;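 active means inhibition above its plate's threshold, mean inhibition of all tested compounds on the plate plus 3 SD, cut at about 37% in these data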;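 further: 0% = orexin A challenge wells and 100% = SB-334867-A antagonist wells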
Target sequence (O43613 whole entry, looked up): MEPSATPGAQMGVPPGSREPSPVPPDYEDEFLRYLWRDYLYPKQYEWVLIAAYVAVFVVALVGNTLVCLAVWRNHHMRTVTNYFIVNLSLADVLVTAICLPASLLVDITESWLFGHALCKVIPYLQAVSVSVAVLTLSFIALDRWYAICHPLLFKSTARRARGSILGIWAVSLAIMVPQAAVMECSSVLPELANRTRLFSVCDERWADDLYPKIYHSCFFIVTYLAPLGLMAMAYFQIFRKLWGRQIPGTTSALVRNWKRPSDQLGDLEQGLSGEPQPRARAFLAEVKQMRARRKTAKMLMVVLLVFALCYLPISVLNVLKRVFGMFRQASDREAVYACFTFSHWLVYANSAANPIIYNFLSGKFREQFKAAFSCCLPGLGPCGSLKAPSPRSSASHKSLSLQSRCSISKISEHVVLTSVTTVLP
CHO parental Ca – signal in parental CHO cells, OX1R antagonist counter-screen; parental CHO-K1, ATP-induced calcium, Fluo-8 fluorescence; inhibition, % at 5.6 µM; actives 0.63% (n = 330,000); AID 463079;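 active means inhibition above that plate's mean sample inhibition plus 3 SD, cut at about 26% in these data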;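 further: 0% = ATP-challenged DMSO wells and 100% = DMSO wells without ATP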
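Assay system: untransfected parental CHO cell line. Also added: ATP agonist challenge. Dosing: one dose, 5.6 µM nominal. Measured by: Fluo-8 fluorescence. Read-out: % inhibition. Benchmarks: ATP wells versus no-ATP DMSO wells. Repeats: no replicates.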
TAAR1 ag – human TAAR1 agonism; Q96RJ0; CHO RD-HGA16 TAAR1, Fluo-8 calcium fluorescence; vehicle wells 0%, saturating PEA agonist 100%; activation, % at 3 µM; actives 0.99% (n = 360,000); AID 624467;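 active means activation above the mean activation of all test compounds in the run plus 3 SD, cut at about 38% in these data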
Target sequence (Q96RJ0 whole entry, looked up): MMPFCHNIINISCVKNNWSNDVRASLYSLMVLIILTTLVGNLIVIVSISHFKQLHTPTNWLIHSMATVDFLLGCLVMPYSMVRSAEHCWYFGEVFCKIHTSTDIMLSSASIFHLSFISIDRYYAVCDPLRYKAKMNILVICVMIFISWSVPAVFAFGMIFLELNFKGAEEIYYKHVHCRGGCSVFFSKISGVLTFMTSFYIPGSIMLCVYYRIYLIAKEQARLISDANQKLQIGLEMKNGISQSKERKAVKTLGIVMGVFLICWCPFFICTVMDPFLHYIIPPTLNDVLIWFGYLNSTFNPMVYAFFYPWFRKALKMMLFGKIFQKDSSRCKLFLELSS
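Repeats: no replicates (n 1) | Material: CHO-derived RD-HGA16 cells with stable Gα16 and human TAAR1 | Technique: Kinetic Fluo-8 calcium fluorescence | Schedule: 17-24 h seeding, 75 min 37 °C dye, 30 min RT | Evaluation: % activation from peak over basal fluorescence ratio, DMSO-to-PEA scaled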
TAAR1 antagonist – human TAAR1 antagonism | CHO RD-HGA16 TAAR1, Fluo-8 calcium fluorescence, antagonist | actives 1.5% (n = 360,000) | Q96RJ0 | inhibition, % at 3 µM;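 active means inhibition above a per-plate cutoff, the mean inhibition of test compounds on that plate plus 3 SD, cut at about 49% in these data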;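 further: 0% = DMSO plus EC80 beta-PEA response and 100% = DMSO alone without agonist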
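Test system: CHO RD-HGA16 cells bearing hTAAR1 | Reagent: β-PEA, EC80 | Compound dosing: 3 µM, single point | Schedule: Dye loading 75 min at 37 °C, then 30 min room temperature | Signal: Calcium fluorescence with Fluo-8 | Evaluation: Percent inhibition of PEA-evoked calcium signal, max/basal emission ratio | Control set: DMSO-only wells and EC80 β-PEA-stimulated wells | Repeats: Singlicate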
OX1R antag-2 – blocks the human orexin 1 receptor; O43613; OX1R-expressing cells, FRET antagonist read-out; inhibition, % at 6.6 µM; AID 485270; actives 1.8% (n = 330,000); in the data active means inhibition mostly above about 38%, no sharp cut-off; inactive means mostly below about 40%;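 further: 0% = agonist challenge alone and 100% = reference antagonist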
GPR7 antag – human neuropeptides B/W receptor 1 antagonism; GPR7-expressing cells, fluorescence antagonist assay; inhibition, % at 4.4 µM; actives 1.1% (n = 290,000); AID 1861; P48145; in the data active means inhibition above about 16%, passing the limit was not always enough;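 further: cells stimulated with the agonist NPW; 0% = agonist with vehicle and 100% = vehicle without agonist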
TAAR1 ag confirm – human TAAR1 agonism, confirmed; shares compounds with TAAR1 ag; CHO RD-HGA16 TAAR1, Fluo-8 calcium fluorescence; scaled: DMSO 0%, maximal phenethylamine 100%; activation, % at 3 µM; actives 82% (n = 2,400);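 active means activation above a cutoff set at the run's mean compound activation plus 3 SD, cut at about 39% in these data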
Ga16 ag counter – nonselective agonism, TAAR1 counter-screen; shares compounds with TAAR1 ag; CHO-Ga16 parental, Fluo-8 calcium fluorescence; normalized to maximal ATP response, DMSO zero; activation, % at 3 µM; actives 50% (n = 2,400);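 active means activation above the run cutoff, the mean activation over all tested wells plus 3 SD, cut at about 12% in these data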;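 further: 0% = DMSO wells and 100% = maximal ATP response on the peak over basal ratio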
TAAR1 desensitize – human TAAR1 agonist that also desensitizes the receptor | shares compounds with TAAR1 ag | CHO RD-HGA16 hTAAR1, Fluo-8 calcium, beta-PEA response inhibition | inhibition, % at 3 µM | actives 46% (n = 2,400) | AID 651951;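 active means inhibition above the run cutoff, the mean inhibition of all test compounds plus 3 SD, cut at about 49% in these data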;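 further: beta-PEA stimulus applied at its EC80; loss of beta-PEA calcium signal after compound pretreatment read as receptor desensitization; 0% = DMSO with beta-PEA at EC80 and 100% = DMSO alone without agonist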
Ga16 nonsel ant – nonselective Ga16 antagonism, counter-screen; shares compounds with TAAR1 ag; CHO-Ga16 ATP-induced calcium, Fluo-8 fluorescence; inhibition, % at 3 µM; actives 39% (n = 2,400); AID 651952;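 active means inhibition above the plate's mean compound inhibition plus 3 SD, computed per plate, cut at about 22% in these data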;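 further: 0% = EC80 ATP with DMSO and 100% = DMSO wells without ATP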
Numbers without * were called inactive; / = not tested or not shown. A selection: hits, their analogues and other compounds. The true share with any hit is near 4.6%.

SMILES	OX1R antag-1	CHO parental Ca	TAAR1 ag	TAAR1 antagonist	OX1R antag-2	GPR7 antag	TAAR1 ag confirm	Ga16 ag counter	TAAR1 desensitize	Ga16 nonsel ant
O=C1c2c(-c3ccc(Br)cc3)noc2CCN1Cc1cn(Cc2ccccc2)nn1	/	/	2.4	-14.0	/	/	/	/	/	/
COc1ccc(CN(C)C(=O)c2cc(-c3ccccc3)nc3ccc(C)cc23)c(OC)c1	/	/	5.4	45.3	/	/	/	/	/	/
O=C(NCc1ccco1)c1sc(=S)n2c1[nH]c(=O)c1ccccc12	8.1	-6.2	75.2*	35.7	49.8*	7.0	38.1*	23.2*	14.9	17.5
CCc1ccc(C(=O)/C=C/c2cnn(C)c2C)s1	-7.0	-15.7	5.3	7.5	24.1	-0.1	/	/	/	/
COc1cc(C(=O)N2CCCCC2c2cc(C(=O)Nc3ccccc3)no2)cc(OC)c1C (configuration not stated)	/	/	0.5	11.4	/	/	/	/	/	/
COc1ccccc1CCNC(=O)C(=O)NCC1OCCN1S(=O)(=O)c1ccccc1 (configuration not stated)	-11.5	-5.4	47.4*	5.2	27.8	5.5	69.3*	0.8	34.2	4.6
O=C(N[C@H](Cc1ccccc1)C(=O)NCC1CCCCC1)[C@H]1O[C@@H](n2ccc(=O)[nH]c2=O)[C@H](O)[C@@H]1O	/	/	0.0	-13.5	/	/	/	/	/	/
CC(C)(C)NCCOCCOc1ccc(Cl)cc1C(C)(C)C	-19.0	-6.8	5.2	7.2	7.1	8.6	/	/	/	/
O=C(O)c1ccc(-c2nc(-c3ccccc3Cl)cs2)cc1	1.7	4.0	49.3*	11.5	-2.6	-4.7	18.1	19.4*	20.8	14.2
COC(=O)N1Cc2ccnnc2CC1c1ccccc1-c1ccc(F)cc1 (configuration not stated)	/	/	3.7	-33.5	/	/	/	/	/	/
O=C(CCN1CCC(c2ccccc2)C1)c1cccs1 (configuration not stated)	-4.3	-7.0	100.1*	91.9*	3.2	-2.1	100.1*	7.9	94.8*	5.8
CCOC(=O)c1oc2ccccc2c1NC(=O)c1cccc(OC)c1	-51.9	-32.7	4.5	-10.1	8.8	-17.1	/	/	/	/
COc1ccccc1CCNC(=O)C(=O)NCC1OCCN1S(=O)(=O)c1ccc(C)cc1 (configuration not stated)	-12.9	-20.5	62.7*	37.2	4.3	-0.9	76.4*	1.9	58.1*	4.8
Cc1nn(CC(=O)N/N=C/c2cccs2)c(C)c1[N+](=O)[O-]	-8.8	-5.2	56.6*	37.6	12.7	-19.5	80.0*	5.5	72.3*	3.6
O=C(NN=Cc1ccc2c(c1)CCC2)c1cccc([N+](=O)[O-])c1	/	/	3.0	1.8	/	/	/	/	/	/
C[C@H](O)[C@@H]1CN2CCc3c([nH]c4c(-c5ccccc5)cccc34)[C@@H]2C[C@@H]1N(C)C(=S)NCCc1ccccc1	/	/	84.6*	61.1*	/	/	37.3	0.1	3.2	14.4
COc1ccc(S(=O)(=O)N2CCCC2CNC(=O)C(=O)NCCc2ccccc2)cc1 (configuration not stated)	-8.4	-16.2	92.0*	96.7*	39.2*	/	86.6*	9.9	86.6*	30.0*
CCCN1C(=O)/C(=C\C=C2\N(CC)c3ccccc3C2(C)C)SC1=S	/	/	68.5*	64.8*	/	-2.0	50.5*	66.4*	73.2*	82.3*
COC(=O)[C@]12C[C@H](CC(=O)NCc3cccc4ccccc34)C(=O)N(Cc3ccccc3)C1=C[C@H](C1CCCC1)O[C@@H]2C	/	/	-0.4	-14.7	/	/	/	/	/	/
O=c1c2cnn(-c3ccc(F)cc3)c2ncn1Cc1ccccc1	-20.2	-2.7	43.1*	50.0*	-0.2	-5.9	3.5	4.4	5.9	12.5
CSc1nc(-c2ccc(Cl)cc2)nn1S(=O)(=O)c1ccccc1	-7.5	-7.7	/	/	10.3	-3.7	/	11.3	/	-4.0
Cc1ccsc1/C=N/NC(=O)Cn1nc(C)c([N+](=O)[O-])c1C	-27.6	-14.8	44.6*	-6.4	5.5	-7.0	72.4*	0.1	54.9*	6.4
Cc1cc(C)cc(OCC(=O)N2N=C(c3cccnc3)CC2(O)C(F)(F)F)c1 (configuration not stated)	-3.0	-3.3	5.0	9.5	4.9	-4.7	/	/	/	/
CC(=O)c1ccc(NC(=O)CSc2nnc(-c3ccco3)o2)cc1	-5.1	8.1	5.6	-11.3	2.1	15.9	/	/	/	/
CCCCOCCCNC(=O)C[C@H]1C[C@@]2(C(=O)OC)C(=C[C@H](C(C)(C)C)O[C@@H]2C)N(Cc2ccccc2)C1=O	/	/	-2.2	-21.5	/	/	/	/	/	/
SMILES	OX1R antag-1	CHO parental Ca	TAAR1 ag	TAAR1 antagonist	OX1R antag-2	GPR7 antag	TAAR1 ag confirm	Ga16 ag counter	TAAR1 desensitize	Ga16 nonsel ant
Cc1cc(C(=O)CN2C(=O)NC(C)(c3ccc(F)c(F)c3)C2=O)c(C)n1C1CC1 (configuration not stated)	/	/	68.1*	48.0	/	/	84.3*	30.2*	38.7	16.3
CCC(=O)N1CCCC1(C)C(=O)Nc1cc(OC)ccc1OC (configuration not stated)	/	/	4.7	-15.6	/	/	/	/	/	/
C=CCN1CN(CCc2ccccc2)CNC1=S	-4.8	-9.6	55.3*	4.8	10.7	-3.4	81.3*	14.8*	46.0	2.3
C=CCNCCCOc1ccc(C(C)(C)c2ccccc2)cc1	-17.0	-4.9	60.8*	-6.2	0.7	-3.7	89.7*	25.3*	63.6*	17.4
COC(=O)[C@]12C[C@H](CC(=O)N3CCC(c4ccccc4)CC3)C(=O)N(CCC3=CCCCC3)C1=C[C@H](COCc1ccccc1)O[C@@H]2C	/	/	-1.2	-19.2	/	/	/	/	/	/
COc1ccc(CNC(=O)Nc2nc(C(N)Cc3ccc(F)cc3)cs2)cc1 (configuration not stated)	/	/	57.0*	58.7*	/	/	70.4*	33.9*	66.1*	59.0*
COc1ccc(NC(=O)COC(=O)c2cc(C)oc2C)c([N+](=O)[O-])c1	5.3	11.3	61.7*	58.5*	-0.2	/	-2.7	1.7	7.2	9.8
CC(Oc1ccc(C(=O)c2ccccc2)cc1)C(=O)Nc1ccc(S(N)(=O)=O)cc1 (configuration not stated)	24.4	15.4	73.9*	29.2	4.9	9.3	60.5*	30.6*	46.5	36.1*
Cc1ccc(CC2(OCCN(C)C)CCC(C(C)(C)C)CC2)cc1 (configuration not stated)	/	/	63.4*	23.2	/	/	85.1*	44.5*	75.4*	41.2*
